In one series the test system is WBC FAAH. The settings on record: 4 mg once-daily dose more than sufficient; cited from earlier work.
For series [1] the following is noted: patients with osteoarthritis; cited from earlier work.
The nature of series [2]: JNJ-42165279 plasma and urine pharmacokinetics, MAD study. Format: in vivo, human. In outline:
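Plasma and urine samples were taken from healthy volunteers given oral test compound once daily for 10 days (10–100 mg cohorts). Plasma was assayed by validated LC/MS/MS, with profiles over 0–24 h on day 1 and 0–96 h on day 10. PK parameters came from noncompartmental analysis. Accumulation ratios compared day 10 with day 1.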

A short description of series [3]: JNJ-42165279 concentration in CSF, MAD study. Type of series: in vivo, human. To be noted: after 7 days. In short, it runs like this: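 Test compound in CSF was quantified by a validated LC/MS/MS method after 7 days of once-daily oral dosing in healthy volunteers: 10 mg young men, 25 mg young men, and 100 mg elderly (men only). Values were related to plasma concentrations at Cmax on day 10.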

A short description of another series: plasma protein binding. Type of series: in vitro ADME. To be noted: humans, estimated.
Series [4] addresses T1, FAAH (Homo sapiens, UniProt O00519).
T1 sequence (O00519 1-579): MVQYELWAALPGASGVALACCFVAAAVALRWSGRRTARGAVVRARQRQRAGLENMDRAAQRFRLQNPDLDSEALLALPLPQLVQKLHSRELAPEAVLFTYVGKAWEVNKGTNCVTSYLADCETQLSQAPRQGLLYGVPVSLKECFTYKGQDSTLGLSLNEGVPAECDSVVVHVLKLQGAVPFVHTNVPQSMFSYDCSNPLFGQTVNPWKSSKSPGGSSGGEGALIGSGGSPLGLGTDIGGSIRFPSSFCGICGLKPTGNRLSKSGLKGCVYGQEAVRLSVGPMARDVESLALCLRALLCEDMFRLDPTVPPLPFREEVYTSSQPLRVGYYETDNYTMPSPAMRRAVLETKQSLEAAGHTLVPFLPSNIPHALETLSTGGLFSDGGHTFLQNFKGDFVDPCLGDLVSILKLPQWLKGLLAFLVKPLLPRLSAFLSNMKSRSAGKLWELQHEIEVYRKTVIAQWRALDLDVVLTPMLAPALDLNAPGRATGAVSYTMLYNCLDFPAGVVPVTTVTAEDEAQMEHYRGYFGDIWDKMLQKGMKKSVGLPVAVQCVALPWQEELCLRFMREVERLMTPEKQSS
Description: FAAH activity in leukocytes. Type of series: in vivo. In outline: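 Leukocyte FAAH activity was assayed in healthy volunteers dosed orally once daily for 10 days (10–100 mg cohorts, placebo controls). It was expressed as percent of predose activity. Sampling ran 0–24 h postdose on day 1 and 0–96 h after the day-10 dose. In the PET study, leukocytes were also sampled at scan midpoint, about 4 h 45 min postdose.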

In series [5] the test system is plasma FAA (AEA, OEA, PEA). Description: FAA concentrations in plasma. Type of series: in vivo, human. In short, it runs like this:
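Plasma AEA, OEA and PEA were followed in healthy volunteers given oral test compound (10–100 mg) or placebo once daily for 10 days, six active and two placebo per cohort. Concentration–time profiles were taken on day 1 (0–24 h postdose) and day 10 (0–96 h postdose). Mean peak values were compared with mean peak placebo values.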

The subject of the next series is CSF FAA (AA, AEA, OEA). Description: FAA concentrations in CSF. The settings on record: for AEA concentration in cerebrospinal fluid / OEA concentration in cerebrospinal fluid / AA concentration in cerebrospinal fluid: young male volunteers, mean (SD). Format: in vivo, human. In short, it runs like this:
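CSF sampled in the double-blind, placebo-controlled multiple-ascending-dose study in healthy volunteers. Oral test compound or placebo was given once daily for 10 days: 10, 25 or 75 mg in young men, 100 mg in young women, 100 mg in elderly subjects. AEA, OEA and arachidonic acid were measured predose and after 6–7 days of dosing. Values were expressed against predose or baseline.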

The target of the next series is T2, brain FAAH (Homo sapiens, UniProt O00519).
T2 sequence (O00519 1-579): T1 sequence (O00519 1-579)
Description: brain FAAH occupancy by PET with [11C]MK3168. Type of series: in vivo. In outline: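 Healthy men were scanned by PET with [11C]MK3168 at baseline. In Part 2, scans followed single oral doses (2.5–100 mg range, adaptive; tracer injected 1 h postdose), with repeat doses at least 1 week apart. In Part 3, scans were 24 h after a single dose and 24 h after the last of 7 daily doses. Occupancy came from two-tissue compartment VT, baseline versus treatment.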

Series [6] is described as follows: treatment-emergent adverse events and safety, MAD study. Format: in vivo, human. The settings on record: MAD and PET studies. In outline: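 Safety covered treatment-emergent adverse events, physical examinations, laboratory tests, 12-lead ECG and vital signs. Subjects were healthy volunteers on 10 days of once-daily oral test compound (10–100 mg) or placebo, double-blind and randomized, six active and two placebo per cohort.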

A short description of the next series: behavioral evaluations. Format: in vivo, human.
For series [7], the system named is FAAH. To be noted: cited from earlier work.
For series [8] the following is noted: single clinical doses, healthy volunteers; cited from earlier work.
The nature of series [9]: [11C]MK3168 radiometabolite analysis and brain uptake. Format: in vivo, human. The settings on record: for standardized uptake value (SUV), gray matter regions / tracer uptake in gray matter regions: baseline. In short, it runs like this:
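In healthy men, the tracer was given as a slow IV bolus (356 ± 57MBq; molar activity 111 ± 67 GBq/μmol), synchronized with a 90-min list-mode PET/CT acquisition after low-dose CT for attenuation correction. Discrete arterial samples at each scan measured parent tracer and radiometabolites as the input function. Brain time-activity curves came from MRI-coregistered, template-based regions.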

Another series relates to human FAAH. The settings on record: cited from earlier work.
[10] abbreviates: day 10 vs day 1, doses 10–100 mg, range across cohorts.
Setting [11] is: ∼24 h after stopping the 10 mg dosing.
[12] abbreviates: Predose (baseline), 10 mg cohort.
Setting [13] is: Predose (baseline), 25 mg cohort.
The mark [14] stands for this setting: Predose (baseline), 75 mg cohort.

Marks after values point to notes of the source that are not given here. Some results are limits rather than exact numbers.

For the molecule `O=C(Nc1cccnn1)N1CCC(=Cc2cccc(Oc3ccc(C(F)(F)F)cn3)c2)CC1` [PF‐04457845], the “inhibition of WBC FAAH” value in the series with WBC FAAH is 97%. Besides, the “effect on pain perception” value in [1] is given as “no effect on pain perception”.
Take `O=C(Nc1cnccc1Cl)N1CCN(Cc2ccc3c(c2)OC(F)(F)O3)CC1` [JNJ‐42165279]: the “estimated accumulation ratio for AUC” value in [2] (setting [10]) is 144–337%. Also, the “estimated accumulation ratio for Cmax” value in [2] (setting [10]) was 98–156%. In [2] (in vivo), this molecule showed a terminal half-life of 8 to 14 h. This molecule came in with a Mean plasma half-life in series [2] (range of cohort means, 10–100 mg QD) of 8.14 to 14.1 h. Moreover, the “Mean concentration of JNJ-42165279 in CSF” value in series [3] (cohort A (25 mg)) was 8.95 ng/mL; in series [3] (cohort D, men only) it was 31.8 ng/mL; in series [3] (cohort E (10 mg)) it was 2.67 ng/mL. Besides, in series [3] (slightly over), the “CSF concentration relative to plasma values at Cmax on day 10” value is listed as “over 3%”. In the series “plasma protein binding”, the unbound fraction is recorded as 6.4–7.5%. Besides, on FAAH [4] (relative to predose values, after a single dose, 10–100 mg dose range), the “FAAH activity remaining in leukocytes, mean trough” value is 7.85–10.4%. The “FAAH activity recovered in leukocytes” value on FAAH [4] (setting [11]) is recorded as approximately 50%. For the same molecule, the “doses with maximal effect on plasma AEA turnover” value in series [5] (in vivo) was not below 75 mg. Further, the “increase of plasma AEA levels” value in series [5] (lowest dose tested in the MAD study (10 mg)) is not below 10 fold. Further, in series [5] (single doses 10–100 mg), the “mean peak plasma AEA concentration versus mean peak placebo values” is 5.5–10 fold. For the same molecule, in series [5] (single doses 10–100 mg), the “mean peak plasma OEA and PEA concentrations versus mean peak placebo” value is listed as 4.3–5.6 fold. The “increase of mean CSF AEA concentration relative to predose” value in the series on CSF FAA (AA, AEA, OEA) (10 mg daily for 7 days) was approximately 45 fold; in the series with CSF FAA (AA, AEA, OEA) (25 mg daily for 7 days), approximately 41 fold; in the series on CSF FAA (AA, AEA, OEA) (75 mg daily for 7 days), approximately 77 fold. Further, the “increase of mean CSF OEA concentration relative to predose” value is on record as approximately 6.6 fold in the series on CSF FAA (AA, AEA, OEA) (10 mg daily for 7 days); approximately 5.8 fold with CSF FAA (AA, AEA, OEA) (25 mg daily for 7 days); approximately 7.4 fold in the series on CSF FAA (AA, AEA, OEA) (75 mg daily for 7 days). Besides, the “AEA concentration in cerebrospinal fluid” value is reported as 12.6 (4.86) in the series with CSF FAA (AA, AEA, OEA) (Day 7, 10 mg daily); 21.24 (7.39) ^b with CSF FAA (AA, AEA, OEA) (Day 7, 25 mg daily, n=5); 28.88 (9.52) ^b in the series on CSF FAA (AA, AEA, OEA) (Day 7, 75 mg daily, n=5); 0.28 (0.31) with CSF FAA (AA, AEA, OEA) (setting [12]); 0.52 (0.16) in the series with CSF FAA (AA, AEA, OEA) (setting [13]); 0.38 (0.21) with CSF FAA (AA, AEA, OEA) (setting [14]). Also, the “OEA concentration in cerebrospinal fluid” value is given as 139 (42.0) in the series with CSF FAA (AA, AEA, OEA) (Day 7, 10 mg daily); 116.81 (26.07) ^b in the series with CSF FAA (AA, AEA, OEA) (Day 7, 25 mg daily, n=5); 150.24 (34.64) ^b in the series with CSF FAA (AA, AEA, OEA) (Day 7, 75 mg daily, n=5); 21.2 (5.33) with CSF FAA (AA, AEA, OEA) (setting [12]); 20.15 (10.19) with CSF FAA (AA, AEA, OEA) (setting [13]); 20.21 (8.25) with CSF FAA (AA, AEA, OEA) (setting [14]). The “AA concentration in cerebrospinal fluid” value in the series on CSF FAA (AA, AEA, OEA) (Day 7, 25 mg daily, n=5) is 1.44 (0.52) ^b; with CSF FAA (AA, AEA, OEA) (Day 7, 75 mg daily, n=5), 1.81 (0.72) ^b; in the series on CSF FAA (AA, AEA, OEA) (setting [13]), 1.85 (0.52); with CSF FAA (AA, AEA, OEA) (setting [14]), 2.04 (0.86). For the same molecule, the “increase of AEA concentrations in CSF” value in the series on CSF FAA (AA, AEA, OEA) (after 7 days of dosing) is given as 40–70 fold. Also, the “occupancy of brain FAAH” value on brain FAAH (24 h after dosing with 10 mg) is given as 80–85%. The “FAAH occupancy at trough” value at brain FAAH (after the first dose of 10 mg) is more than 80%. Besides, the “doses giving saturation of brain FAAH occupancy” value at brain FAAH (in vivo) is listed as not below 10 mg. Besides, the “brain FAAH occupancy” value is “lesser, although appreciable, occupancy” at brain FAAH (single doses of 2.5 and 5 mg, at estimated Cmax); 96–98% on brain FAAH (single doses of 10, 25, and 50 mg, at estimated Cmax); not below 80% at brain FAAH (setting [11]). Besides, the “deaths, serious or severe TEAEs, discontinuations due to TEAEs” value in series [6] is “No deaths, serious, or severe treatment emergent adverse event (TEAEs) or discontinuations due to TEAEs”. Besides, in series [6], the “vital signs, ECG parameters including QTc, physical examination” value is reported as “no clinically significant treatment effects were observed”. For the same molecule, the “quality of working memory (QWM)” value in the series “behavioral evaluations” (100 mg, elderly volunteers, P ≤ 0.05, 4 h postdose days 1, 6, 10) is “significant negative treatment effect”. For the same molecule, the ARCI-53 report result in “behavioral evaluations” (100 mg, women of nonchild-bearing potential) is “slight similarity to sedatives and dissimilarity to stimulants”. For the same molecule, the “treatment effect on tapping, tracking, and postural stability” value in the series “behavioral evaluations” (MAD study) is given as “No treatment effects were observed”. Moreover, the “ARCI-53: experiences similar to marijuana or hallucinogens” value in “behavioral evaluations” (all groups) is “no groups reported experiences similar to marijuana or hallucinogens”. For the same molecule, in the series on FAAH [7], the “affinity for human over rat FAAH” value was “much higher affinity”.
For `CCCCCCC(C)(C)c1cc(O)c2c(c1)OC(C)(C)C1CCC(=O)CC21` (stereo not shown) [nabilone], the “effect on cognitive performance” value in series [8] is on record as “notable impairment on cognitive performance”.
As to `CN(C)C(=O)[C@H]1C[C@@H]1c1ccc(-c2ncn(C)c2Sc2ccc(Cl)cn2)cc1` [[^11C]MK3168], the results for the “standardized uptake value (SUV), gray matter regions” value in series [9] (at 20 min) and in series [9] (at 90 min) were approximately 3.0 and approximately 2.0, respectively. The “tracer uptake in gray matter regions” value is recorded as approximately 15 kBq/cc in series [9] (at 20 min) and approximately 10 kBq/cc in series [9] (at 90 min). For the same molecule, the “parent tracer remaining in plasma” value in series [9] (baseline scans, 10 min postinjection) is given as 30–40%. Moreover, the “elimination of tracer from plasma” value in series [9] (baseline scans, 60 min p.i.) was “almost complete elimination”. The IC50 in the series with human FAAH is 1 ± 0.6 nM.

(Values after PMC6039207 (Clinical and Translational Science, 2018).)
